Laboratory results published in ChEMBL document CHEMBL1156208, “Novel DNA-peptide interaction networks” (Bioorg Med Chem, 2010).
The source made the active and inactive calls. The calls are words filed in the database; no cut-off is given here. Starred links: 1 amine or outer side, 2 acyl side, 3 side chain; linkers in the order of their positions; H or OH if unused. Non-standard residues stand in square brackets, D forms with d. Residues, ends and D or L forms follow the SMILES beside them. X1 = Cn1cc(N[*:1])cc1C(=O)[*:2]

Key:
Format in all cases: nucleic-acid assay
[1] = test system: Nucleic Acid; experiment: Binding affinity to 13-mer DNA duplex U4A-L4T assessed as conformational change after 60 mins by circular dichroism
How it was run: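 CD spectra were recorded at 37 °C after 60 min incubation. Difference spectra were obtained by subtracting the duplex-alone and peptide-alone contributions.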

[2] = test system: Nucleic Acid; experiment: Binding affinity to 5^-TTTC-3^ sequence of [32P] labeled DNA at 2 uM after 120 mins by DNase1 foot printing
How it was run: (§1)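 5'-32P-labeled PCR duplexes (158-mer upper strand, 135-mer lower strand) were equilibrated with varying peptide concentrations in 5 mM sodium cacodylate, pH 6.5, at room temperature for 120 min. DNase I (final 0.009 unit/mL, limited to <30% digestion) was added for 10 min at 37 °C. Products were resolved on denaturing 8% polyacrylamide/8 M urea gels and band volumes integrated to give fractional saturation. Apparent K was taken as the peptide concentration at 50% saturation. Hill coefficient came from the slope of a least-squares Hill plot using at least six points.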

[3] = test system: Nucleic Acid; experiment: Binding affinity to 5^-GGAGAAAATACC-3^ sequence of [32P] labeled DNA at 2 uM after 120 mins by DNase1 foot printing; how it was run: as §1
[4] = test system: Nucleic Acid; experiment: Binding affinity to 5^-TTTTCTCC-3^ sequence of [32P] labeled DNA at 2 uM after 120 mins by DNase1 foot printing; how it was run: as §1
[5] = test system: Nucleic Acid; experiment: Binding affinity to 5^-ATTTTCTCC-3^ sequence of [32P] labeled DNA at 2 uM after 120 mins by DNase1 foot printing; how it was run: as §1
[6] = test system: Nucleic Acid; experiment: Binding affinity to 5^-TTTCACA-3^ sequence of [32P] labeled DNA at 2 uM after 120 mins by DNase1 foot printing; how it was run: as §1
[7] = test system: Nucleic Acid; experiment: Binding affinity to 5^-TTTTCTC-3^ sequence of [32P] labeled DNA at 2 uM after 120 mins by DNase1 foot printing; how it was run: as §1
[8] = test system: Nucleic Acid; experiment: Binding affinity to 5^-GAGAAAATACC-3^ sequence of [32P] labeled DNA at 2 uM after 120 mins by DNase1 foot printing; how it was run: as §1

| Structure (SMILES) | Activity [1] | Ka [2] [M⁻¹] | Ka [3] [M⁻¹] | Ka [4] [M⁻¹] | Ka [5] [M⁻¹] | Ka [6] [M⁻¹] | Ka [7] [M⁻¹] | Ka [8] [M⁻¹] |
| --- | --- | --- | --- | --- | --- | --- | --- | --- |
| Cn1cc(NC(=O)c2cc(NC(=O)C(CCCCN)NC(=O)[C@H](CCCNC(=N)N)NC(=O)[C@@H]3C[C@@H](O)CN3C(=O)[C@@H](N)Cc3cnc[nH]3)cn2C)cc1C(=O)Nc1cc(C(=O)Nc2cc(C(=O)N[C@@H](CCCCN)C(=O)N[C@@H](CCCNC(=N)N)C(N)=O)n(C)c2)n(C)c1 (single isomer, unassigned) | Active | 1.4e+06 | 4.7e+06 | 3.6e+06 | – | – | – | – |
| Cn1cc(NC(=O)c2cc(NC(=O)[C@H](CCCCN)NC(=O)[C@H](CCCNC(=N)N)NC(=O)[C@@H]3CCCN3C(=O)[C@@H](N)Cc3cnc[nH]3)cn2C)cc1C(=O)Nc1cc(C(=O)Nc2cc(C(=O)N[C@@H](CCCNC(=N)N)C(N)=O)n(C)c2)n(C)c1 | Active | – | – | – | 9.7e+06 | 8.4e+06 | – | – |
| Cn1cc(NC(=O)c2cc(NC(=O)[C@H](CCCCN)NC(=O)[C@H](CCCNC(=N)N)NC(=O)[C@@H]3CCCN3C(=O)[C@@H](N)Cc3cnc[nH]3)cn2C)cc1C(=O)Nc1cc(C(=O)Nc2cc(C(=O)N[C@@H](CCCCN)C(=O)N[C@@H](CCCNC(=N)N)C(N)=O)n(C)c2)n(C)c1 (H-HPRK[X1][X1][X1][X1]KR-NH2) | Dose-dependent effect | – | – | – | – | – | 3.4e+06 | 2.7e+06 |
